Data on one molecule can be found in ChEMBL document CHEMBL5653624 (Biochem Pharmacol, 2016).

The structures appear in SMILES notation. Calls of active or inactive are those of the source. The rule behind the calls is not given here.

The test system of data set [1] is RAW264.7. In words: Antiinflammatory activity in LPS/IFNgamma-stimulated mouse RAW264.7 cells assessed as reduction in HDAC2 expression preincubated for 20 hrs followed by LPS/IFNgamma stimulation and measured after 4 hrs by Western blot analysis. As to conditions: time 24.0 hrs. The format is functional, cell-based. In a few lines:
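RAW 264.7 cells were LPS/IFNγ-stimulated after inhibitor exposure, then lysed in Hepes/Triton buffer containing DTT, butyrate and protease inhibitors, freeze-thawed and cleared. Immunoblot with milk blocking and overnight primary antibody at 4 °C. Densitometry normalized to β-actin, LPS/IFNγ control set at 100%. Mean ± SD of 4 independent experiments.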

Data set [2] has as its system RAW264.7. The data set can be described thus: Antiinflammatory activity in LPS/IFNgamma-stimulated mouse RAW264.7 cells assessed as effect on NF-kappaB p65 expression preincubated for 20 hrs followed by LPS/IFNgamma stimulation and measured after 4 hrs by Western blot analysis. The class given is functional, cell-based. The settings on record: time 24.0 hrs.
The test system of data set [3] is Lung. In words: Antiinflammatory activity in C57bl/6 mouse precision-cut lung slices assessed as effect on LPS/IFNgamma-induced HDAC3 expression at 1 to 10 uM preincubated for 20 hrs followed by LPS/IFNgamma stimulation and measured after 4 hrs by Western blot analysis. The format is functional, tissue-based. The settings on record: dose 1-10 µM, time 24.0 hrs.

Data set [4] has as its system Lung. The data set can be described thus: Antiinflammatory activity in C57bl/6 mouse precision-cut lung slices assessed as effect on LPS/IFNgamma-induced HDAC1 gene expression at 1 to 10 uM preincubated for 20 hrs followed by LPS/IFNgamma stimulation and measured after 4 hrs by RT-qPCR analysis. The format is functional, tissue-based. As to conditions: dose 1-10 µM, time 24.0 hrs.

Data set [5] relates to HASMC. The data set can be described thus: Antiinflammatory activity in HASMC cells assessed as effect on LPS/IFNgamma-induced IL-12b gene expression at 2 uM […] and measured after 4 hrs by RT-qPCR analysis. The class given is functional, cell-based. The settings on record: Homo sapiens. In a few lines:
(§1)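 HBE cells (passage 73–103) or immortalized hASM cells (2–3 donors, passage 27–35), serum-starved. Then 2 μM RGFP966 for 20 h, with LPS/IFNγ for the last 4 h. Total RNA isolated; RT-qPCR by 2−ΔΔCt, fold change versus LPS/IFNγ control. Mean ± SD of 3–5 independent experiments.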

The test system of data set [6] is RAW264.7. The data set can be described thus: Antiinflammatory activity in LPS/IFNgamma-stimulated mouse RAW264.7 cells assessed as effect on HDAC3 mRNA expression preincubated for 20 hrs followed by LPS/IFNgamma stimulation and measured after 4 hrs by RT-qPCR analysis. The format is functional, cell-based. As to conditions: time 24.0 hrs.
Data set [7] deals with Lung. The data set can be described thus: Antiinflammatory activity in C57bl/6 mouse precision-cut lung slices assessed as upregulation of LPS/IFNgamma-induced IkappaBalpha gene expression at 1 to 10 uM preincubated for 20 hrs followed by LPS/IFNgamma stimulation and measured after 4 hrs by RT-qPCR analysis. The format is functional, tissue-based. The settings on record: dose 1-10 µM, time 24.0 hrs.

For data set [8], the target named is T1, Histone deacetylase 3 (Mus musculus) (UniProt O88895).
T1 sequence (whole entry): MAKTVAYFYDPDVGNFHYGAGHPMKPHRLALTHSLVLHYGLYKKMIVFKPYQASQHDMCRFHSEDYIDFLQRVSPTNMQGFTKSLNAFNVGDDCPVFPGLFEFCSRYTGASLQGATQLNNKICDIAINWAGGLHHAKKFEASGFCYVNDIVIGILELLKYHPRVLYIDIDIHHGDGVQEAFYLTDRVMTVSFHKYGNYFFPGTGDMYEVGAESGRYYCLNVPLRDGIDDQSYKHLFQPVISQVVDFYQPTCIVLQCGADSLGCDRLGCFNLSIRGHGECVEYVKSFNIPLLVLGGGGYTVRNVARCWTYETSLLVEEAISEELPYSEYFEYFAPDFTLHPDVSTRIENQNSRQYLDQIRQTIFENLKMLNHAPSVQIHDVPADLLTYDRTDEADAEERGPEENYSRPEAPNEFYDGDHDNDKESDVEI
In words: Inhibition of HDAC3 in mouse RAW-Blue cells assessed as effect on NF-kappaB p65 transcriptional activity measured after 16 hrs by SEAP reporter gene assay. The format is cell-based. An outline of the steps: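 RAW-Blue cells (RAW 264.7-derived, stably expressing an NF-κB/AP-1-inducible secreted embryonic alkaline phosphatase) exposed to inhibitor for 20 h total, with 10 ng/ml LPS plus 10 ng/ml IFNγ added for the final 4 h. Supernatant mixed with QUANTI-Blue medium, 37 °C 1–2 h in the dark, absorbance 630 nm; reported as % of control.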

The test system of data set [9] is Lung. In words: Antiinflammatory activity in C57bl/6 mouse precision-cut lung slices assessed as upregulation of LPS/IFNgamma-induced Fizz1 gene expression at 1 to 10 uM preincubated for 20 hrs followed by LPS/IFNgamma stimulation and measured after 4 hrs by RT-qPCR analysis. The class given is functional, tissue-based. As to conditions: dose 1-10 µM, time 24.0 hrs. An outline of the steps:
(§2)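 PCLS, 250 μm thick, cut from agarose-filled lungs of male C57bl/6 mice (24–28 g, 8–10 weeks). Three slices per well at 37 °C, 5% CO2. Slices received RGFP966 at 1 and 10 μM final for 20 h, with 10 ng/ml LPS and 10 ng/ml IFNγ stimulation. RNA isolated; RT-qPCR fold change versus LPS/IFNγ control by 2−ΔΔCt. Mean ± SD, n = 3–5.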

Data set [10] concerns RAW264.7. The data set can be described thus: Antiinflammatory activity in LPS/IFNgamma-stimulated mouse RAW264.7 cells assessed as effect on HDAC2 mRNA expression preincubated for 20 hrs followed by LPS/IFNgamma stimulation and measured after 4 hrs by RT-qPCR analysis. The format is functional, cell-based. As to conditions: time 24.0 hrs.
The next data set concerns HBE. In words: Antiinflammatory activity in HBE cells assessed as effect on LPS/IFNgamma-induced TNFalpha gene expression at 2 uM […] by RT-qPCR analysis. The class given is functional, cell-based. As to conditions: Homo sapiens. In a few lines: as §1
In data set [11] the test system is Lung. The data set can be described thus: Antiinflammatory activity in C57bl/6 mouse precision-cut lung slices assessed as upregulation of LPS/IFNgamma-induced IL-10 gene expression at 1 to 10 uM preincubated for 20 hrs followed by LPS/IFNgamma stimulation and measured after 4 hrs by RT-qPCR analysis relative to control. The class given is functional. The settings on record: dose 1-10 µM; time 24 hrs. In a few lines: as §2

Data set [12] has as its system HASMC. The data set can be described thus: Cytotoxicity against HASMC cells assessed as reduction in cell viability at 2 uM measured after 20 hrs by MTS assay. The format is toxicity, cell-based. The settings on record: human. In a few lines:
(§3)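 MTS viability assay. RAW 264.7 cells seeded at 25,000 cells/cm2; HBE and hASM cells at 70% confluency and serum-starved for 24 h. Exposure for 20 h with LPS/IFNγ stimulation. MTS reagent added for 1 h at 37 °C in the dark, absorbance read at 490 nm. LPS/IFNγ-stimulated cells without inhibitor set at 100%.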

Data set [13] concerns the target Histone deacetylase 1 (Mus musculus) (UniProt O09106). The data set can be described thus: Effect on HDAC1 nuclear localization in LPS/IFNgamma-stimulated mouse RAW264.7 cells preincubated for 20 hrs followed by LPS/IFNgamma stimulation and measured after 1 hr by Hoechst staining based confocal laser scanning microscopy. The format is cell-based. An outline of the steps:
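RAW 264.7 cells at 20,000 cells/cm2 received 1 μM RGFP966 for 20 h, then 1 h LPS/IFNγ. Fixed in 4% formaldehyde, permeabilized with 0.25% Triton X-100, blocked with 5% BSA. Primary antibodies 2 h at 4 °C, AlexaFluor secondaries 1 h, Hoechst nuclear stain. Confocal imaging at 630×; 4 independent experiments.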

Data set [14] deals with HASMC. In words: Antiinflammatory activity in HASMC cells assessed as effect on LPS/IFNgamma-induced TNFalpha gene expression at 2 uM […] and measured after 4 hrs by RT-qPCR analysis. The class given is functional, cell-based. As to conditions: Homo sapiens. In a few lines:
as §1

Data set [15] concerns RAW264.7. In words: Cytotoxicity against mouse RAW264.7 cells assessed as reduction in cell viability at 1 uM measured after 20 hrs by MTS assay. The format is toxicity, cell-based. As to conditions: raw264.7, 20 h. In a few lines:
as §3

Chain of Histone deacetylase 1 (Mus musculus) (O09106 whole entry): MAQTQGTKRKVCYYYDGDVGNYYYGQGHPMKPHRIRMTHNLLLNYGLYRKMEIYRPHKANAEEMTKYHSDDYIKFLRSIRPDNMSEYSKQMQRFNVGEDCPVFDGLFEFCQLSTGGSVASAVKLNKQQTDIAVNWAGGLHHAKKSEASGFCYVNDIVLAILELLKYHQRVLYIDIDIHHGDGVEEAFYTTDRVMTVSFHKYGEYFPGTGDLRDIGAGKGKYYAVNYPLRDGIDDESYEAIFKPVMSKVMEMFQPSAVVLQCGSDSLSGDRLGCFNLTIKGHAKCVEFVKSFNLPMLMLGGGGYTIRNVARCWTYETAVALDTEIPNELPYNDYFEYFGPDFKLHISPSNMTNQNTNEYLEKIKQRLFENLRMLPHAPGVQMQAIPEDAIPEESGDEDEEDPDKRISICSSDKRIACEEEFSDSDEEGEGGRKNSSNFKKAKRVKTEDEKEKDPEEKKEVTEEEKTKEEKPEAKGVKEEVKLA

With `Nc1cc(F)ccc1NC(=O)/C=C/c1cnn(C/C=C/c2ccccc2)c1`, the result in the data set with RAW264.7 [1], in the data set on Lung [7] and in the data set on Lung [9] was Active. Besides, the result with RAW264.7 [2], in the data set on Lung [3], in the data set with Lung [4], in the data set on HASMC [5], in the data set on RAW264.7 [6] and with RAW264.7 [10] was inactive. The result (in the data set on HBE; in data set [13]; in the data set on HASMC [14]) was inactive. Moreover, the inhibition entry in data set [8] is “inactive”. Further, in the data set on Lung [11], the “fold change (FC)” value turned out to be 2. The Activity result with HASMC [12] and in the data set on RAW264.7 [15] was “Non-Toxic” throughout.
